# Screening results as filed in PubChem.
# NR2E3 ag-1 = human photoreceptor-specific nuclear receptor agonism; CHO-S Gal4-NCOR/VP16-NR2E3 two-hybrid, luciferase; inhibition of corepressor binding, % at 3.98 µM; 360,000 tested, 0.35% active; AID 602229;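 active = inhibition above the mean of all tested compounds plus 3 SD, cut at about 70% in these data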;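 also: 0% = DMSO with NR2E3 transfected cells and 100% = cells lacking NR2E3 construct; higher means lower luciferase signal from less NR2E3 corepressor binding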
# Target sequence (Q9Y5X4 whole entry, looked up, the tested form may be a part): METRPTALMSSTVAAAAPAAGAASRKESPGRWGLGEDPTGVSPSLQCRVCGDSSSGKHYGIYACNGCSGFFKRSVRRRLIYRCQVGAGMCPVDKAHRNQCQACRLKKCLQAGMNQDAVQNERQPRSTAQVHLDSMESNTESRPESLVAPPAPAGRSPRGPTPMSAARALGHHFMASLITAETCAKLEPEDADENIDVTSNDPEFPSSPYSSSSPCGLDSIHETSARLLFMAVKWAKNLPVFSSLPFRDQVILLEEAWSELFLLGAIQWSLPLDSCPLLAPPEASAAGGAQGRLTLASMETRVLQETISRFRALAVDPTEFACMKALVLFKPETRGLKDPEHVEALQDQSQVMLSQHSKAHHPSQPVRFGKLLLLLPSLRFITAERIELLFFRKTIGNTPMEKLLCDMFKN
# PKA-R1A act = PKA-R1A complex activation | P00514+P68181 | PKA-R1A dissociation, Cy5-IP20 fluorescence polarization; scaled: DMSO 0%, 113 µM cGMP 100% | activation, % at 11.4 µM | 340,000 tested, 0.083% active;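 active = percent activation above the mean of all tested compounds plus 3 SD, cut at about 19% in these data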;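 also: higher means more PKAc released from R1A so a rise in polarization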
# Rev-erbA mod = modulators of human Rev-erb alpha DNA binding; Rev-erbα–FITC-DNA binding, fluorescence polarization, 90 min; 370,000 tested, 0.79% active; P20393; AID 1259318; activity, % at 10 µM;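 active = activity above about 14%, limit read from the data; passing the limit was not always enough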;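 also: 0% = DMSO wells with 35 nM protein and 100% = DMSO wells with 750 nM protein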
# PG9 Ab binder = binds the HIV-1 gp120 antibody PG9. 360,000 tested, 0.43% active. inhibition, % at 6.7 µM. TR-FRET gp120-PG9 antibody binding; in the data active = inhibition above about 8.5%
# PKA-R2B activ = activators of human PKA-R2B complex | 340,000 tested, 0.079% active | activation, % at 11.4 µM | PKA-R2B holoenzyme dissociation, Cy5-IP20 fluorescence polarization; R2B truncated from residue 108, S112A mutant; 0% DMSO only, 100% 113 µM cGMP;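 active = activation above a cutoff set at the mean over all compounds plus 3 SD, cut at about 18% in these data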;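 also: higher means more holoenzyme dissociation and a rise in polarization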
# NR2E3 ag-2 = activates human photoreceptor nuclear receptor NR2E3 | GST-NR2E3/biotin-RetCOR TR-FRET, 1536-well | inhibition of corepressor binding, % at 4.78 µM | 320,000 tested, 0.12% active;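 active = percent inhibition above the cutoff of mean plus 3 SD of all tested compounds, set per screening campaign, cut at about 20% in these data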;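 also: 0% = DMSO wells and 100% = biotin wells as full block of FRET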
#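 Format: 1536-well format; test system: GST-NR2E3 and biotin-RetCOR proteins; read-out basis: percent inhibition of TR-FRET ratio; timing: 5 h incubation at 4 °C; detection: time-resolved FRET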
# PG9 bind confirm = confirmation of small molecules binding HIV-1 gp120 antibody PG9; inhibition, % at 6.7 µM; AID 651571; shares compounds with PG9 Ab binder; 1,500 tested, 90% active; TR-FRET PG9 antibody binding, biochemical; in the data active = inhibition above about 9%
# PGV04 counter = PGV04 control antibody binding, counter-screen; shares compounds with PG9 Ab binder; TR-FRET PGV04 antibody-gp120 binding, biochemical; inhibition, % at 6.7 µM; 1,500 tested, 95% active; AID 651604; in the data active = inhibition above about 9.5%
# PG9 binder DR = PG9 antibody binding, dose response; IC50, µM; AID 651848; shares compounds with PG9 Ab binder; 95 tested, under 10 active; TR-FRET PG9 antibody-gp120 binding inhibition; in the data active = IC50 below about 10 µM
# PGV04 DR counter = counter-screen for PG9 binders: binding to control antibody PGV04; shares compounds with PG9 Ab binder; TR-FRET binding to control antibody PGV04; IC50, µM; 95 tested, 20% active; AID 651937
# PG126 DR counter = binds control antibody PG126 in PG9 counter-screen | shares compounds with PG9 Ab binder | TR-FRET binding to antibody PG126, counterscreen | IC50, µM | 95 tested, 20% active | AID 651939
# Rev-erbA confirm = Rev-erb alpha (human) modulation, hit confirmation; shares compounds with Rev-erbA mod; Rev-erb alpha FITC-DNA binding, fluorescence polarization, 90 min; activation, % at 25 µM; 3,000 tested, 61% active;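 active = activation at or above a set limit, or at least 3 SD above the negative control mean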;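 also: 0% = 35 nM protein with DMSO and 100% = 750 nM protein high control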
# RORg DNA counter = counter-screen for Rev-erb alpha modulators: RORgamma DNA binding. shares compounds with Rev-erbA mod. purified RORgamma protein-FITC-DNA binding, fluorescence polarization. IC50, µM. 910 tested, 8% active. AID 1259320;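 active = Compounds whose fitted half-maximal concentration for disrupting protein-DNA binding is below 10 micromolar; the record names Rev-erb in its text, so the target is in doubt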
# * marks the source's active call; other numbers are inactive results; i = inactive; nt = no result given; + = active, no number. Compounds with a hit are over-represented: about 1.6% of the library has one in this group of screens. Rule as the data show it, unless noted: active = IC50 below about 9 µM; inactive = the rest.
SMILES,NR2E3 ag-1,PKA-R1A act,Rev-erbA mod,PG9 Ab binder,PKA-R2B activ,NR2E3 ag-2,PG9 bind confirm,PGV04 counter,Rev-erbA confirm,others
Cc1nc(SCC(=O)NCCc2ccccc2)c2oc3ccccc3c2n1,13.4,10.2,+,25.9*,-0.7,-1.3,87.9*,73.9*,+,PG9 binder DR=3.42*;PGV04 DR counter=2.36*;PG126 DR counter=2.25*;RORg DNA counter=>40
CCC(=O)c1cn(CC(=O)Nc2ccccc2Cl)c2ccccc12,11.1,-3.7,79.8*,11.3*,8.1,3.4,13.7*,14.7*,44.0*,RORg DNA counter=>40
CC(=O)CSc1nnc(-c2ccc(S(=O)(=O)N3CCCC3)cc2)n1C,-5.1,-2.0,-0.9,1.5,2.6,4.7,nt,nt,nt,
COC(=O)[C@]12C[C@H](CC(=O)N3CCN(C(=O)C4CC4)CC3)C(=O)N(CCc3ccc(OC)c(OC)c3)C1=C[C@H](C1CCCC1)O[C@@H]2C,nt,nt,1.1,nt,nt,nt,nt,nt,nt,
CC(=O)OCC1OC(n2c(-c3ccc(Cl)cc3)ccc(C#N)c2=S)C(OC(C)=O)C(OC(C)=O)C1OC(C)=O (configuration not stated),-63.8,0.8,54.5*,1.8,-12.7,nt,nt,nt,40.7*,RORg DNA counter=>40
CC(O)(c1ccccc1)c1nc(-c2ccc(Cl)cc2)cs1 (configuration not stated),0.1,nt,0.8,-0.9,nt,nt,nt,nt,nt,
COc1ccccc1C(=O)Nc1nc2ccc(S(C)(=O)=O)cc2s1,-48.8,7.3,49.0*,18.9*,-2.4,0.1,26.9*,36.8*,31.4*,
COc1ccc(C(=O)Nc2nc3ccc(S(C)(=O)=O)cc3s2)cc1,-8.1,-2.7,26.9*,45.8*,3.2,3.0,40.8*,57.9*,10.8,
O=C(c1cccc(Cl)c1)N1CCN(c2ccnc3cc(Cl)ccc23)CC1,nt,nt,-0.8,nt,nt,nt,nt,nt,nt,
Cc1sc2ncnc(N3CCC(C(=O)Nc4nnc(CC(C)C)s4)CC3)c2c1C,-30.8,3.5,17.0*,14.3*,-2.2,-4.5,41.8*,54.0*,11.9,
COc1cccc(/C=C2\CC3(OC(=O)c4cccc(F)c4)CCCN2C3)c1 (configuration not stated),nt,nt,3.6,nt,nt,nt,nt,nt,nt,
Cc1cc(NC(=O)CC(C)(C)C)nc2c1c(=O)oc1ccccc12,3.8,-2.9,38.5*,-0.3,1.6,0.6,nt,nt,8.4,
Cc1nc(SCC(=O)Nc2ccc(F)cc2)c2oc3ccccc3c2n1,-0.9,-10.2,220.0*,45.0*,-6.2,-1.3,78.4*,84.6*,233.5*,RORg DNA counter=>40
COC(=O)[C@]12C[C@H](CC(=O)NCc3ccc(OC)c(OC)c3)C(=O)N(CCC3=CCCCC3)C1=C[C@H](C(C)C)O[C@@H]2C1CC1,nt,nt,2.5,nt,nt,nt,nt,nt,nt,
Cc1ccc(C(=O)NC(=C(Cl)Cl)S(=O)(=O)c2ccc(C)cc2)cc1,23.7,4.1,0.0,-0.3,2.9,-2.2,nt,nt,nt,
COc1ccc(CC(=O)Nc2nn(C)c3nc4c(C)cccc4cc23)cc1,13.2,nt,28.3*,5.7,nt,-2.2,nt,nt,11.2,
O=C1CCC2(CCC(c3ccccc3)CC2)N1CCCO (configuration not stated),nt,nt,0.3,nt,nt,nt,nt,nt,nt,
O=c1[nH]c(SCCOc2ccccc2)nc2ccccc12,-64.8,-2.9,45.7*,39.5*,2.3,2.1,32.6*,51.8*,25.1*,
O=C(NCCc1ccccc1)OCc1cn(Cc2cccc(Cl)c2)nn1,nt,nt,5.6,nt,nt,nt,nt,nt,nt,
O=c1c2ccccc2[nH]c(=S)n1Cc1ccc2c(c1)OCO2,-17.1,1.2,37.7*,8.6*,-4.8,-3.1,12.2*,21.8*,47.5*,RORg DNA counter=>40
Cc1ccc(CNC(=O)c2cc3c(s2)CS(=O)(=O)C3)cc1,-16.0,-16.6,-3.7,-1.5,-1.3,1.1,nt,nt,nt,
COc1cccc(OC(=O)c2cc3ccccc3oc2=O)c1,7.9,-3.6,2.0,-0.8,-11.8,5.5,nt,nt,nt,
COc1ccc(C(=O)Nc2ccc(NC(=O)c3cc(OC)c(OC)c(OC)c3)cn2)cc1,-18.6,8.5,19.6*,20.2*,2.0,3.1,14.8*,20.3*,2.5,
O=C(COC(=O)c1ccccc1C(F)(F)F)NC(=O)NCc1ccco1,-21.8,-0.7,-1.4,-2.4,-5.5,nt,nt,nt,nt,
CC12CN3CC(C)(CN(C1)C3c1ccc3ccccc3c1O)C2=O (configuration not stated),-20.7,1.0,7.0,-0.1,-1.4,0.7,nt,nt,nt,
SMILES,NR2E3 ag-1,PKA-R1A act,Rev-erbA mod,PG9 Ab binder,PKA-R2B activ,NR2E3 ag-2,PG9 bind confirm,PGV04 counter,Rev-erbA confirm,others
Cn1nnnc1SCC1=C(C(=O)O)N2C(=O)[C@H](NC(=O)C(O)c3ccccc3)C2SC1 (some centres not stated),nt,nt,0.0,nt,nt,nt,nt,nt,nt,
O=C(NC1CCCCN(Cc2cccc(C(F)(F)F)c2)C1=O)c1ccc(-c2ccccc2)cc1 (configuration not stated),nt,nt,-1.6,nt,nt,nt,nt,nt,nt,
c1ccc2c(c1)N=C(N1CCN(Cc3ccc4c(c3)OCO4)CC1)c1ccccc1S2,nt,nt,-0.1,nt,nt,nt,nt,nt,nt,
CC(C)c1ccc(-c2c(C#N)c(N)nc(SCC(=O)N3CCCCCC3)c2C#N)cc1,nt,nt,51.7*,82.9*,nt,2.6,88.7*,92.3*,8.7,
Cc1ccc(-c2csc3nc[nH]c(=S)c23)cc1,25.4,-8.8,6.0,-0.6,-11.2,3.1,nt,nt,nt,
CC(C)CCNC(=O)c1cc2c(=O)[nH]c3ccccc3c2s1,-14.3,2.7,30.3*,10.0*,1.2,1.0,16.9*,20.9*,22.2*,
O=C(CSc1ncnc2c1oc1ccccc12)Nc1cccc(Cl)c1,-24.8,-7.9,429.8*,81.2*,1.3,2.5,81.0*,94.0*,370.8*,RORg DNA counter=i
CCc1nonc1NC(=O)c1oc2cc(Br)ccc2c1C,-12.6,-0.6,16.8*,18.4*,-10.9,13.7,19.8*,38.1*,9.4,
O=C(CCCn1c(=S)[nH]c2cc3c(cc2c1=O)OCO3)NCc1ccccc1Cl,-7.4,-2.6,49.5*,18.7*,-9.3,3.1,21.3*,20.8*,32.6*,PG9 binder DR=>67.1;PGV04 DR counter=i;PG126 DR counter=i;RORg DNA counter=>40
